Test results as given in ChEMBL document CHEMBL1955791, “Studies on gambogic acid (IV): Exploring structure-activity relationship with IκB kinase-beta (IKKβ)” (Eur J Med Chem, 2012).
Active and inactive are the calls of the source. No cut-off for these calls is given here.

Key:
[1] = system: A549; test: Antiproliferative activity against human A549 cells after 24 hrs by MTT assay; assay type: functional, cell-based; settings: A549, 24 h
Method in brief: (§1)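 Test agents diluted in culture medium, 24 h exposure. Viability read colorimetrically by MTT; vitality index (%) = A_treatment/A_control × 100; IC50 reported.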

[2] = system: U-251; test: Antiproliferative activity against human U251 cells after 24 hrs by MTT assay; assay type: functional, cell-based; settings: U-251, 24 h; method in brief: as §1
[3] = target: T1, Inhibitor of nuclear factor kappa-B kinase subunit beta (Homo sapiens, UniProt O14920); test: Inhibition of IKK-beta using TMB substrate after 15 mins by spectrophotometer analysis
T1 sequence (O14920 whole entry): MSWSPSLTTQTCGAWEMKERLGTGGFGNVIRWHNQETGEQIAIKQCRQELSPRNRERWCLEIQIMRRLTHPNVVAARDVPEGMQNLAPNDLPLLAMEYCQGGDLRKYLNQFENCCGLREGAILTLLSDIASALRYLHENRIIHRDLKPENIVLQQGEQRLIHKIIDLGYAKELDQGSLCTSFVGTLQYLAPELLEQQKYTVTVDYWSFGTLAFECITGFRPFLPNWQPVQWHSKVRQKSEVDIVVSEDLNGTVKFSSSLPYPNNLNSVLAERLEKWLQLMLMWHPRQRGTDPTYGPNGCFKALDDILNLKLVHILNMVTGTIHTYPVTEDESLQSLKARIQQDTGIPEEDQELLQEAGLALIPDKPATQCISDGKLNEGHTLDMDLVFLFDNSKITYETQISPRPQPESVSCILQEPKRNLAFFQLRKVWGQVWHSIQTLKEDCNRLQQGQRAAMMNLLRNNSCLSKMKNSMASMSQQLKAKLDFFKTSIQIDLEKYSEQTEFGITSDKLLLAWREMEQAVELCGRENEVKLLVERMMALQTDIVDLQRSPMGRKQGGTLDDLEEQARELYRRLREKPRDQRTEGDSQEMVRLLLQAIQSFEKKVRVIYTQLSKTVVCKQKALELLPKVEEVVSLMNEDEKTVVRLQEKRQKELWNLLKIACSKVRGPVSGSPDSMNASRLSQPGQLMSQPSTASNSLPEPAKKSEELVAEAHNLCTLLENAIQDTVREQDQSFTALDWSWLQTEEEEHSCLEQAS
Method in brief: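 Kit-supplied IKKβ (50 ng in 4× reaction cocktail) preincubated with test sample 5 min at room temperature. 2× ATP/biotinylated substrate peptide cocktail added, 30 min at room temperature, stopped with 50 mM EDTA pH 8. Product captured on streptavidin plate, probed with anti-phospho-IκBα (Ser32) then HRP anti-rabbit IgG. TMB developed 15 min, read at 450 nm.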

[4] = system: A549; test: Inhibition of NF-kappaB activation in human A549 cells assessed as inhibition of TNFalpha-induced p65 nuclear translocation treated 4 hrs before TNFalpha stimulation measured after 30 mins by Western blotting; assay type: cell-based
Method in brief: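 A549 cells either untreated or pretreated with compound for 4 h at 37 °C, then given TNFα 50 ng/mL for 30 min. Cytoplasmic and nuclear extracts were western-blotted for p65, with β-actin (cytoplasm) and histone (nucleus) as loading controls.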

[5] = system: A549; test: Inhibition of NF-kappaB activation in human A549 cells assessed as inhibition of TNFalpha/IFNgamma/IL-1beta-induced NF-kappaB nuclear translocation at 5 uM treated 2 hrs before TNFalpha/IFNgamma/IL-1beta stimulation measured after 30 mins; assay type: cell-based
Method in brief: (§2)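 A549 cells plated at 9000 per well, serum-starved 18 h, then given compound at graded concentrations for 2 h at 37 °C. Stimulated 30 min at 37 °C with TNFα 50 ng/mL, IFN-γ 100 U/mL and IL-1β 100 U/mL. Fixed, permeabilised and immunostained for NF-κB. High-content imaging read-out was the nuclear/cytoplasmic NF-κB fluorescence ratio, taken as the translocation inhibition rate.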

[6] = target: T2, NF-kappa-B inhibitor alpha (Homo sapiens) (UniProt P25963); test: Inhibition of TNF-alpha-induced IkappaBalpha phosphorylation in human A549 cells at 4 to 8 uM treated 4 hrs before TNFalpha stimulation measured after 30 mins by Western blotting; assay type: cell-based
T2 sequence (whole entry): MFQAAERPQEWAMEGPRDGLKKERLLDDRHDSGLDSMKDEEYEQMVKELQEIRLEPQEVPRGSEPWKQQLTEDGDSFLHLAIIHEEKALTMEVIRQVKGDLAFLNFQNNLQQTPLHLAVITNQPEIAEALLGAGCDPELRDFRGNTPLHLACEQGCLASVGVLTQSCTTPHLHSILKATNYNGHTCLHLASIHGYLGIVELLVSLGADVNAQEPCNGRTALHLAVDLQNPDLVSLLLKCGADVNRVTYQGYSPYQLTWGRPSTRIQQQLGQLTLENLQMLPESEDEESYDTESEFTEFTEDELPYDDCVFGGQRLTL

[7] = system: U-251; test: Induction of apoptosis in human U251 cells assessed as morphological changes at 8 uM after 24 hrs by inverted light microscopic analysis; assay type: functional, cell-based
Method in brief: (§3)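 U251 cells in DMEM with 10% fetal calf serum under 5% CO2, exposed to compound for 24 h. Cell shape (rounding, shrinkage) inspected and photographed under an inverted light microscope at 200×, compared against untreated cells.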

[8] = system: A549; test: Inhibition of NF-kappaB activation in human A549 cells assessed as inhibition of TNFalpha/IFNgamma/IL-1beta-induced NF-kappaB nuclear translocation treated 2 hrs before TNFalpha/IFNgamma/IL-1beta stimulation measured after 30 mins; assay type: cell-based; method in brief: as §2
[9] = target: T2, NF-kappa-B inhibitor alpha (Homo sapiens); test: Inhibition of TNF-alpha-induced IkappaBalpha degradation in human A549 cells at 4 to 8 uM treated 4 hrs before TNFalpha stimulation measured after 30 mins by Western blotting; assay type: cell-based
Method in brief: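 A549 cells incubated 4 h with 4 or 8 μM compound, then exposed to TNF 0.1 ng/mL for various times. Cytoplasmic IκBα was followed by western blot.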

[10] = system: U-251; test: Induction of apoptosis in human U251 cells assessed as increase in early and median apoptotic cells at 4 to 16 uM after 24 hrs using Annexin V/propidium iodide staining by flow cytometry; assay type: functional
Method in brief: (§4)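 U251 cells (DMEM, 10% fetal calf serum, 5% CO2) treated 24 h, washed with PBS and resuspended in binding buffer (pH 7.5, 10 mM HEPES, 2.5 mM CaCl2, 140 mM NaCl). Stained with Annexin V-FITC then PI for 10 min in the dark at room temperature, then analysed by flow cytometry. Lower-right quadrant counted as early/median apoptotic; upper-right as late apoptotic/necrotic.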

[11] = system: U-251; test: Induction of apoptosis in human U251 cells assessed as morphological changes at 4 to 64 uM after 24 hrs by inverted light microscopic analysis; assay type: functional, cell-based; method in brief: as §3
[12] = system: U-251; test: Induction of apoptosis in human U251 cells assessed as appearance of nuclear condensation and apoptotic bodies at 4 to 64 uM after 24 hrs by DAPI staining; assay type: functional, cell-based
Method in brief: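 Treated U251 cells stained with DAPI and examined by fluorescence microscopy at 400× for bright condensed nuclei and apoptotic bodies.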

[13] = system: U-251; test: Induction of apoptosis in human U251 cells assessed as increase in late apoptotic and necrotic cells at 4 to 16 uM after 24 hrs using Annexin V/propidium iodide staining by flow cytometry; assay type: functional; method in brief: as §4

Structure (SMILES)	IC50 [1]	IC50 [2]	IC50 [3]	other results
CC(C)=CCc1c(O)cc(O)c2c1O[C@]13C(=C[C@@H]4C[C@H]1C(C)(C)O[C@@]3(CC=C(C)C)C4=O)C2=O	3.58 µM	8.57 µM	6.6 µM	–
CC(C)=CC[C@@]12OC(C)(C)[C@@H]3C[C@@H](C=C4C(=O)CC(C)O[C@]431)C2=O (stereo partly drawn)	60.3 µM	82.4 µM	40.3 µM	–
O=c1cc(-c2ccccc2)oc2c(O)c(O)ccc12 [7,8-DIHYDROXYFLAVONE]	37.2 µM	50.1 µM	9.82 µM	–
CC(C)=CCC[C@]1(C)C=Cc2c(O)c3c(c(CC=C(C)C)c2O1)O[C@]12C(=C[C@@H]4C[C@H]1C(C)(C)O[C@@]2(C/C=C(/C)C(=O)O)C4=O)C3=O [GAMBOGIC ACID]	1.1 µM	2.56 µM	3.07 µM	inhibition [4]: Dose-dependent effect; inhibition [5]: 50.2%; inhibition [6]: Active; Activity [7]: Active; inhibition [8]: Dose-dependent effect; inhibition [9]: Active
CC(C)=CC[C@@]12OC(C)(C)[C@@H]3C[C@@H](C=C4C(=O)c5ccccc5O[C@]431)C2=O	1.93 µM	18.7 µM	24.2 µM	–
CC(C)=CCc1c(O)cc(O)c2c(=O)c3ccccc3oc12	34.9 µM	46.8 µM	13.1 µM	–
CC(C)=CC[C@@]12OC(C)(C)[C@@H]3C[C@@H](C=C4C(=O)C=C(c5ccccc5)O[C@]431)C2=O	27.5 µM	40.2 µM	41.7 µM	–
CC(C)=CC[C@@]12OC(C)(C)[C@@H]3C[C@@H](C=C4C(=O)c5c(O)cccc5O[C@]431)C2=O	0.7 µM	9.05 µM	8.17 µM	–
CC(C)=CCc1c(O)cc2c(c1O)C(=O)C1=C[C@@H]3C[C@H]4C(C)(C)O[C@@](CC=C(C)C)(C3=O)[C@@]14O2	14.4 µM	22.4 µM	10.8 µM	–
CC(C)=CCc1cc(C2=CC(=O)C3=C[C@@H]4C[C@H]5C(C)(C)O[C@@](CC=C(C)C)(C4=O)[C@@]35O2)ccc1O	15.5 µM	18.7 µM	25.3 µM	–
CC(C)=CC[C@@]12OC(C)(C)[C@@H]3C[C@@H](C=C4C(=O)c5c(O)cc(O)cc5O[C@]431)C2=O	2.67 µM	7.32 µM	3.52 µM	Activity [10]: 58.21%; Activity [11]: Active; Activity [12]: Active; Activity [13]: 34.24%
